# In paper PMC4417838 (International Journal for Parasitology: Drugs and Drug …, 2015):
# “Also recorded” adds a separate entry of the source. Read-outs that look alike come from different tables or passages of the source.
# Experiments:
# [1] = tested on: P. falciparum strain Dd2; assay: Malstat assay, growth inhibition of P. falciparum Dd2; assay type: cell-based, Plasmodium falciparum; conditions: for Selectivity index SI (Dd2): CC50 (MCF7)/IC50 (Dd2); for IC50: Plasmodium falciparum, DD2, read-out: Mean IC50 ± SD Dd2
# [2] = MTT cytotoxicity assay; assay type: cell-based; conditions: human, MCF-7 cells
# [3] = tested on: P. falciparum strain NF54; assay: Malstat assay, growth inhibition of P. falciparum NF54; assay type: cell-based, Plasmodium falciparum; conditions: for Selectivity index SI (NF54): CC50 (MCF7)/IC50 (NF54); for times more potent than tryptanthrin: CQ-sensitive strain; for IC50: Plasmodium falciparum; for gain in activity over the parent compound tryptanthrin: mono-derivatization at position 8, strain not stated
# [4] = tested on: P. falciparum NF54 gametocytes; assay: Gametocyte toxicity test; assay type: cell-based, Plasmodium falciparum; conditions: nanomolar concentrations, positive control
# Procedure, shortened: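 NF54 was seeded at 1–2% parasitemia and 5% hematocrit in RPMI/HEPES/hypoxanthine/bicarbonate with 10% human serum, under 5% O2/5% CO2/90% N2 at 37 °C, with medium changed daily. Stage II gametocytes were plated in triplicate with compound for 48 h, then kept in compound-free medium to day 7. Stage IV–V gametocytes per 1000 erythrocytes were counted on Giemsa smears and normalised to the DMSO control; means were compared by one-way ANOVA with Tukey's test.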
# [5] = Stability observation; assay type: physicochemical
# [6] = tested on: P. falciparum NF54 mature gametocytes; assay: Exflagellation assay; assay type: cell-based, Plasmodium falciparum; conditions: compound at IC90 concentration, 15 min and 24 h incubation
# Procedure, shortened: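 Mature NF54 gametocyte cultures (from day 13) were split into two flasks, one with test compound and one with DMSO only. Aliquots taken after 15 min at 37 °C and after 24 h were activated with xanthurenic acid for 15 min, pelleted, and resuspended in medium containing 100 µM xanthurenic acid. Exflagellation centres were counted in 30 fields relative to the DMSO control. The experiment was run twice, on separately seeded cultures.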
# [7] = Solubility in DMSO; assay type: physicochemical; conditions: organic solvent or mixture
# [8] = NF54, read-out: Mean IC50 ± SD NF54
# [9] = DD2|NF54, read-out: IC50 (considered not effective)
SMILES,Selectivity index SI (Dd2) [1],IC50 [1],CC50 [2],Selectivity index SI (NF54) [3],"IC50 [3, 8]",also measured
"O=C1c2cc(Br)ccc2-n2c1nc1ccc(Cl)cc1c2=O [BT2, 8-Bromo-2-chloro-indolo [2,1-b] quinazoline-6,12-dione]",>800,123 ± 62 nM,> 100000 nM,>2000,36 ± 24 nM,times more potent than tryptanthrin [3]: at least 5
CC[C@H](C)[C@H](NC(=O)[C@H]([C@@H](C)CC)N(C)C(C)=O)C(=O)N[C@H](C(=O)N[C@@H](CC(C)C)C(=O)[C@@]1(C)CO1)[C@@H](C)O [epoxomicin],,,,,,effect on gametocytes in culture [4]: fully eliminate the gametocytes
"O=C(O)c1ccc2c(=O)n3c(nc2c1)C(=O)c1cc([N+](=O)[O-])ccc1-3 [NT4, 8-Nitro-6,12-dioxo-6,12-dihydro-indolo[2,1-b]quinazoline-3-carboxylic acid]",,> 50000 nM,> 100000 nM,,> 50000 nM,"IC50 [3, 9]: > 50000 nM"
"O=C1c2cc(Br)ccc2-n2c1nc1ccccc1c2=O [Compound T2, 8-Bromo-indolo [2,1-b] quinazoline-6,12-dione]",110.2,95 ± 58 nM,10500 ± 1520 nM,129.3,81 ± 8 nM,gain in activity over the parent compound tryptanthrin [3]: approximately three times
"O=C1c2cc([N+](=O)[O-])ccc2-n2c1nc1ccccc1c2=O [Compound T4, 8-Nitro-indolo [2,1-b] quinazoline-6,12-dione]",29,165 ± 55 nM,4780 ± 490 nM,45.1,106 ± 38 nM,gain in activity over the parent compound tryptanthrin [3]: approximately three times
"Cc1ccc2c(c1)C(=O)c1nc3ccccc3c(=O)n1-2 [Compound T1, 8-Methyl-indolo [2,1-b] quinazoline-6,12-dione]",>400,216 ± 116 nM,> 100000 nM,>1000,85 ± 37 nM,gain in activity over the parent compound tryptanthrin [3]: approximately three times
"O=C1c2cc(Br)ccc2-n2c1nc1cc(Cl)ccc1c2=O [BT1, 8-Bromo-3-chloro-indolo [2,1-b] quinazoline-6,12-dione]",10,238 ± 80 nM,2380 ± 1 nM,66,36 ± 17 nM,times more potent than tryptanthrin [3]: at least 5
O=C1c2ccccc2-n2c1nc1ccc([N+](=O)[O-])cc1c2=O [2-Nitrotryptanthrin],,,,,,stability [5]: highly unstable
"COC(=O)c1ccc2c(=O)n3c(nc2c1)C(=O)c1cc([N+](=O)[O-])ccc1-3 [NT5, 8-Nitro-6,12-dioxo-6,12-dihydro-indolo[2,1-b] quinazoline-3-carboxylic acid methyl ester]",72.1,166 ± 36 nM,12000 ± 500 nM,71.7,167 ± 67 nM,
"COC(=O)c1ccc2c(=O)n3c(nc2c1)C(=O)c1cc(Br)ccc1-3 [BT5, 8-Bromo-6,12-dioxo-6,12-dihydro-indolo[2,1-b] quinazoline-3-carboxylic acid methylester]",40,287 ± 24 nM,11500 ± 5420 nM,70.9,162 ± 93 nM,
"O=C1c2ccccc2-n2c1nc1cc(Cl)ccc1c2=O [Compound T8, 3-Chloro-indolo [2,1-b] quinazoline-6,12-dione]",103.5,165 ± 81 nM,17100 ± 4260 nM,186,92 ± 3 nM,reduction of exflagellation of microgametes [6]: neither tryptanthrin nor T8 were able to significantly inhibit the exflagellation; also recorded: no influence on exflagellation
"O=C1c2ccccc2-n2c1nc1ccccc1c2=O [TRYP, indolo-[2,1-b]-quinazoline-6, 12-Dione, reference compound]",,114 ± 17 nM,45900 ± 700 nM,,288 ± 87 nM,
"O=C(O)c1ccc2c(=O)n3c(nc2c1)C(=O)c1cc(Br)ccc1-3 [BT4, 8-Bromo-6,12-dioxo-6,12-dihydro-indolo[2,1-b] quinazoline-3-carboxylic acid]",,> 50000 nM,71000 ± 39700 nM,,> 50000 nM,"IC50 [3, 9]: > 50000 nM"
"O=C1c2cc([N+](=O)[O-])ccc2-n2c1nc1cc(Br)ccc1c2=O [NT6, 3-Bromo-8-nitro-indolo [2,1-b] quinazoline-6,12-dione]",174,101 ± 68 nM,17500 ± 770 nM,243.3,72 ± 23 nM,
"CCN(CC)CCCC(C)Nc1ccnc2cc(Cl)ccc12 (stereo not drawn) [CQ, Chloroquine, reference compound]",,294 ± 30 nM,> 100000 nM,,21 ± 2 nM,times more potent against CQ-sensitive strain compared with the resistant strain ([3]; CQ-sensitive versus CQ-resistant strain): 13; IC50 ([3]; NF54): 20 nM
"O=C1c2cc(Cl)ccc2-n2c1nc1ccccc1c2=O [Compound T7, 8-Chloro-indolo [2,1-b] quinazoline-6,12-dione]",158.5,172 ± 18 nM,27200 ± 6680 nM,286.1,95 ± 33 nM,gain in activity over the parent compound tryptanthrin [3]: approximately three times
"COc1cc2nc3n(c(=O)c2cc1OC)-c1ccc(Br)cc1C3=O [BT3, 8-Bromo-2,3-dimethoxy-indolo[2,1-b]quinazoline-6,12-dione]",>100,761 ± 194 nM,> 100000 nM,>1000,88 ± 41 nM,
"O=C1c2cc(F)ccc2-n2c1nc1ccccc1c2=O [Compound T6, 8-Fluoro-indolo [2,1-b] quinazoline-6,12-dione]",175.6,100 ± 15 nM,17500 ± 650 nM,306.5,57 ± 10 nM,times more potent than tryptanthrin [3]: at least 5; gain in activity over the parent compound tryptanthrin [3]: approximately three times
"COc1cc2nc3n(c(=O)c2cc1OC)-c1ccc([N+](=O)[O-])cc1C3=O [NT3, 2,3-Dimethoxy-8-nitro-indolo [2,1-b] quinazoline-6,12-dione]",113.2,134 ± 47 nM,15200 ± 4410 nM,53.6,283 ± 93 nM,
"O=C1c2cc([N+](=O)[O-])ccc2-n2c1nc1cc(Cl)ccc1c2=O [NT1, 3-Chloro-8-nitro-indolo [2,1-b] quinazoline-6,12-dione]",168.7,31 ± 5 nM,5150 ± 110 nM,155.9,33 ± 4 nM,solubility [7]: 10 mM; times more active than tryptanthrin ([1]; CQ-resistant strain): 3.3; times more potent than tryptanthrin [3]: at least 5; IC50 ([3]; NF54): 30 nM
"Cc1cccc2c1C(=O)c1nc3ccccc3c(=O)n1-2 [Compound T3, 7-Methyl-indolo [2,1-b] quinazoline-6,12-dione]",29.3,602 ± 115 nM,17600 ± 300 nM,39.2,450 ± 98 nM,
"O=C1c2cc([N+](=O)[O-])ccc2-n2c1nc1ccc(Cl)cc1c2=O [NT2, 2-Chloro-8-nitro-indolo [2,1-b] quinazoline-6,12-dione]",136.5,91 nM,12500 ± 230 nM,96.7,129 ± 22 nM,
